Test results reported in ChEMBL document CHEMBL2331505, “Synthesis of quinoline derivatives: discovery of a potent and selective phosphodiesterase 5 inhibitor for the treatment of Alzheimer's disease” (Eur J Med Chem, 2013).

Key:
[1] = target: cGMP-specific 3',5'-cyclic phosphodiesterase (Homo sapiens, UniProt O76074); assay: Inhibition of PDE5 (unknown origin) using FAM-cGMP as substrate after 60 mins by fluorescence assay
[2] = test system: Mus musculus; assay: Reversal of contextual fear memory deficit in APP/PS1 transgenic mouse assessed as increase in freezing behavior at 3 mg/kg/day, ip administered 3 weeks measured after 9 to 12 weeks […] (reference value: 10%); type: functional; conditions: route intraperitoneal
[3] = test system: Mus musculus; assay: Reversal of post synaptic dysfunction in APP/PS1 transgenic mouse assessed as increase in theta burst-induced long term potentiation at 3 mg/kg/day, ip administered 3 weeks measured after 9 to 12 weeks […] (reference value: 112.29 9.12%); type: functional; conditions: route intraperitoneal
[4] = test system: Mus musculus; assay: Reversal of contextual fear memory deficit in APP/PS1 transgenic mouse assessed as increase in freezing behavior at 3 mg/kg, ip after 3 weeks (reference value: 10%); type: functional; conditions: route intraperitoneal
[5] = test system: Hippocampus; assay: (§1) Reversal of post synaptic dysfunction in APP/PS1 transgenic mouse hippocampal assessed as increase in theta burst-induced long term potentiation at 50 nM incubated 10 mins prior to theta burst induction measured after 2 hrs for 5 mins by electrophysiological assay (reference value: 145.84 7.78%); type: functional
Summary of the method: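 Transverse hippocampal slices (400 μm) from APP/PS1 mice were kept in an interface chamber at 29 °C and perfused with aerated ACSF, pH 7.4. Compound (50 nM) was bath-applied for 10 min before tetanus. CA1 fEPSP slopes were expressed as % of baseline, averaged over the last 5 min of a 2 h recording.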

[6] = test system: Mus musculus; assay: Reversal of contextual fear memory deficit in amyloid beta42-infused mouse assessed as increase in freezing behavior at 3 to 10 mg/kg, po administered immediately post electric shock measured after 24 hrs (reference value: 10%); type: functional; conditions: dose mg/kg 3-10
Summary of the method: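 Aβ42 (200 nM, 1 μl over 1 min) or vehicle was infused bilaterally into the dorsal hippocampus through cannulas implanted 6–8 days earlier under Avertin. Infusion was 15 min before foot-shock training. Compound was given at 3 or 10 mg/kg p.o. immediately after training. Freezing was scored for 5 min in the same chamber 24 h later.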

[7] = test system: Hippocampus; assay: as §1, with “of amyloid beta42-induced” for “of”, “in” for “in APP/PS1 transgenic”, “60 mins” for “2 hrs”, “144.65 9.99%)” for “145.84 7.78%)”; type: functional
[8] = Ratio of AUC (0 to infinity) in mouse brain to AUC (0 to infinity) in mouse plasma; type: ADME, cell-free
Summary of the method: (§2)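 Male BALB/c mice given 50 mg/kg p.o. in 0.05% methylcellulose aqueous solution. Blood (retro-orbital, heparin) and brain taken at 0, 0.25, 0.5, 1.0, 2.0 and 4.0 h, three mice per time point. Plasma and methanol brain homogenate extracted with internal standard and quantified by LC/MS/MS (peak area ratio, weighted linear regression). Ratio is brain over plasma parameter.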

[9] = Ratio of AUC (0 to t) in mouse brain to AUC (0 to t) in mouse plasma; type: ADME, cell-free; summary of the method: as §2
[10] = Ratio of Cmax in mouse brain to Cmax in mouse plasma; type: ADME, cell-free; summary of the method: as §2
[11] = test system: Plasma; assay: Mean residence time in mouse plasma at 50 mg/kg, po; type: ADME, organism-based; parameters: dose 50 mg/kg, route oral; conditions: in vivo
[12] = test system: Plasma; assay: AUC (0 to infinity) in mouse plasma at 50 mg/kg, po; type: ADME, organism-based; parameters: time infinity, dose 50 mg/kg, route oral; conditions: in vivo
Summary of the method: (§3)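 Male BALB/c mice dosed once orally at 50 mg/kg in 0.05% aqueous methylcellulose. Blood (retro-orbital, heparin) and brain were taken at 0, 0.25, 0.5, 1, 2 and 4 h, three mice per time point. Plasma and methanol brain homogenate were extracted with methanol plus internal standard and analysed by LC/MS/MS. Quantitation used analyte/internal standard peak-area ratios with weighted (1/x2) linear regression.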

[13] = test system: Plasma; assay: AUC (0 to t) in mouse plasma at 50 mg/kg, po; type: ADME, organism-based; parameters: dose 50 mg/kg, route oral; conditions: in vivo; summary of the method: as §3
[14] = test system: Brain; assay: AUC (0 to infinity) in mouse brain at 50 mg/kg, po; type: ADME, organism-based; parameters: dose 50 mg/kg, route oral, time infinity; conditions: in vivo; summary of the method: as §3
[15] = test system: Brain; assay: AUC (0 to t) in mouse brain at 50 mg/kg, po; type: ADME, organism-based; parameters: dose 50 mg/kg, route oral; conditions: in vivo; summary of the method: as §3
[16] = test system: Plasma; assay: Cmax in mouse plasma at 50 mg/kg, po; type: ADME, organism-based; parameters: dose 50 mg/kg, route oral; conditions: in vivo; summary of the method: as §3
[17] = Cmax in mouse brain at 50 mg/kg, po; type: ADME, organism-based; parameters: dose 50 mg/kg, route oral; summary of the method: as §3
[18] = test system: Plasma; assay: Tmax in mouse plasma at 50 mg/kg, po; type: ADME, organism-based; parameters: dose 50 mg/kg, route oral; conditions: in vivo; summary of the method: as §3
[19] = test system: Brain; assay: Tmax in mouse brain at 50 mg/kg, po; type: ADME, organism-based; parameters: dose 50 mg/kg, route oral; conditions: in vivo; summary of the method: as §3
[20] = test system: Mus musculus; assay: Inhibition of PDE5 in C57Bl6 mouse assessed as increase in electric shock-induced hippocampal cGMP level measured per mg of protein at 3 mg/kg, ip administered 30 mins prior to electric shock induction measured after 3 mins (reference value: 0.46 0.0385 pmol); type: functional, Hippocampus; conditions: route intraperitoneal
Summary of the method: (§4)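 Male and female C57Bl6 mice, 2–3 months old, 20–25 g, received 3 mg/kg i.p. in 2% DMSO/2% Tween or vehicle alone. Foot shock was given 30 min later. Mice were killed 10 s, 1 min or 3 min after shock and the hippocampus was snap-frozen. cGMP was measured by enzyme immunoassay in duplicate and normalised to BCA protein; n=3 per group.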

[21] = test system: Mus musculus; assay: Inhibition of PDE5 in C57Bl6 mouse assessed as increase in electric shock-induced hippocampal cGMP level measured per mg of protein at 3 mg/kg, ip administered 30 mins prior to electric shock induction measured after 1 min (reference value: 0.41 0.028 pmol); type: functional, Hippocampus; conditions: route intraperitoneal; summary of the method: as §4
[22] = test system: Mus musculus; assay: Inhibition of PDE5 in C57Bl6 mouse assessed as increase in electric shock-induced hippocampal cGMP level measured per mg of protein at 3 mg/kg, ip administered 30 mins prior to electric shock induction measured after 10 secs (reference value: 0.318 0.0145 pmol); type: functional, Hippocampus; conditions: route intraperitoneal; summary of the method: as §4
[23] = species: Homo sapiens; assay: Selectivity ratio of IC50 for PDE10 (unknown origin) to IC50 for PDE5 (unknown origin)
[24] = species: Homo sapiens; assay: Selectivity ratio of IC50 for PDE11 (unknown origin) to IC50 for PDE5 (unknown origin)
[25] = species: Homo sapiens; assay: Selectivity ratio of IC50 for PDE9 (unknown origin) to IC50 for PDE5 (unknown origin)
[26] = species: Homo sapiens; assay: Selectivity ratio of IC50 for PDE7 (unknown origin) to IC50 for PDE5 (unknown origin)
[27] = species: Homo sapiens; assay: Selectivity ratio of IC50 for PDE8 (unknown origin) to IC50 for PDE5 (unknown origin)
[28] = species: Homo sapiens; assay: Selectivity ratio of IC50 for PDE6 (unknown origin) to IC50 for PDE5 (unknown origin)
[29] = species: Homo sapiens; assay: Selectivity ratio of IC50 for PDE4 (unknown origin) to IC50 for PDE5 (unknown origin)
[30] = species: Homo sapiens; assay: Selectivity ratio of IC50 for PDE3 (unknown origin) to IC50 for PDE5 (unknown origin)
[31] = species: Homo sapiens; assay: Selectivity ratio of IC50 for PDE1 (unknown origin) to IC50 for PDE5 (unknown origin)
[32] = species: Homo sapiens; assay: Selectivity ratio of IC50 for PDE2 (unknown origin) to IC50 for PDE5 (unknown origin)
[33] = target: Phosphodiesterase 1 (Homo sapiens, UniProt P54750+Q01064+Q14123); assay: Inhibition of PDE1 (unknown origin) using FAM-cGMP and FAM-cAMP as substrate after 60 mins by fluorescence assay; type: protein assay
[34] = target: Dual 3',5'-cyclic-AMP and -GMP phosphodiesterase 11A (Homo sapiens, UniProt Q9HCR9); assay: Inhibition of PDE11 (unknown origin) using FAM-cGMP and FAM-cAMP as substrate after 60 mins by fluorescence assay
[35] = target: High affinity cGMP-specific 3',5'-cyclic phosphodiesterase 9A (Homo sapiens, UniProt O76083); assay: Inhibition of PDE9 (unknown origin) using FAM-cGMP as substrate after 60 mins by fluorescence assay
[36] = target: cAMP and cAMP-inhibited cGMP 3',5'-cyclic phosphodiesterase 10A (Homo sapiens, UniProt Q9Y233); assay: Inhibition of PDE10 (unknown origin) using FAM-cGMP and FAM-cAMP as substrate after 60 mins by fluorescence assay
[37] = target: Phosphodiesterase 8 (Homo sapiens, UniProt O95263+O60658); assay: Inhibition of PDE8 (unknown origin) using FAM-cAMP as substrate after 60 mins by fluorescence assay; type: protein assay
[38] = target: Phosphodiesterase 7 (Homo sapiens, UniProt Q13946+Q9NP56); assay: Inhibition of PDE7 (unknown origin) using FAM-cAMP as substrate after 60 mins by fluorescence assay; type: protein assay
[39] = target: Phosphodiesterase 6; assay: Inhibition of PDE6 (unknown origin) using FAM-cGMP as substrate after 60 mins by fluorescence assay; type: protein assay, Homo sapiens
[40] = target: Phosphodiesterase 4 (Homo sapiens, UniProt P27815+Q08499+Q07343+Q08493); assay: Inhibition of PDE4 (unknown origin) using FAM-cAMP as substrate after 60 mins by fluorescence assay; type: protein assay
[41] = target: Phosphodiesterase 3 (Homo sapiens, UniProt Q14432+Q13370); assay: Inhibition of PDE3 (unknown origin) using FAM-cGMP and FAM-cAMP as substrate after 60 mins by fluorescence assay; type: protein assay
[42] = target: cGMP-dependent 3',5'-cyclic phosphodiesterase (Homo sapiens, UniProt O00408); assay: Inhibition of PDE2 (unknown origin) using FAM-cGMP and FAM-cAMP as substrate after 60 mins by fluorescence assay
[43] = test system: Brain; assay: Mean residence time in mouse brain at 50 mg/kg, po; type: ADME, organism-based; parameters: dose 50 mg/kg, route oral; conditions: in vivo; summary of the method: as §3

cGMP-dependent 3',5'-cyclic phosphodiesterase, sequence (O00408 whole entry): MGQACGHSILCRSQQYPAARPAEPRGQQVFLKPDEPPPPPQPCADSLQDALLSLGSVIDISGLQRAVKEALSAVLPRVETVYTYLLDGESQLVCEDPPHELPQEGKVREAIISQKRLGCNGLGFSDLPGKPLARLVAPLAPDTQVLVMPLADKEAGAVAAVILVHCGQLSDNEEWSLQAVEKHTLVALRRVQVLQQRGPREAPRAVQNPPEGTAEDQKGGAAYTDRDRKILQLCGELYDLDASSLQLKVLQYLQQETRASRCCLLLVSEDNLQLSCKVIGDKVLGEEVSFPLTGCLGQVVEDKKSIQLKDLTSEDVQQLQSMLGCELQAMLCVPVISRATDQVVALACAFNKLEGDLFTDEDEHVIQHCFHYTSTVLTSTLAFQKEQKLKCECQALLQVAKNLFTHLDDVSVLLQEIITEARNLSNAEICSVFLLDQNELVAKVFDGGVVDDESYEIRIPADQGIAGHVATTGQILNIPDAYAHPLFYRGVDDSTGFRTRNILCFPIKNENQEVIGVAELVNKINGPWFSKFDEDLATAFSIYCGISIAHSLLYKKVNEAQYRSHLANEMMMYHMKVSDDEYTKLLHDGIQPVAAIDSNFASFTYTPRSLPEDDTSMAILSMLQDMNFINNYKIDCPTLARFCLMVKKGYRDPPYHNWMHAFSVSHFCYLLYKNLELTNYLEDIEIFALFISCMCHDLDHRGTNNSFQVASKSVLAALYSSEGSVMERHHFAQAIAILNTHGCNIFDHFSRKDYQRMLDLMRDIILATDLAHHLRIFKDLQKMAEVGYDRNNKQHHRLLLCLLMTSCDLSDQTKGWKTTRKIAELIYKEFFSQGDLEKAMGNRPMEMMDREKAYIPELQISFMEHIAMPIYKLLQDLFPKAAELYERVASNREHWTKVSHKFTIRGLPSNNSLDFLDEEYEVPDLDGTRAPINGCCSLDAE
cAMP and cAMP-inhibited cGMP 3',5'-cyclic phosphodiesterase 10A, sequence (Q9Y233 whole entry): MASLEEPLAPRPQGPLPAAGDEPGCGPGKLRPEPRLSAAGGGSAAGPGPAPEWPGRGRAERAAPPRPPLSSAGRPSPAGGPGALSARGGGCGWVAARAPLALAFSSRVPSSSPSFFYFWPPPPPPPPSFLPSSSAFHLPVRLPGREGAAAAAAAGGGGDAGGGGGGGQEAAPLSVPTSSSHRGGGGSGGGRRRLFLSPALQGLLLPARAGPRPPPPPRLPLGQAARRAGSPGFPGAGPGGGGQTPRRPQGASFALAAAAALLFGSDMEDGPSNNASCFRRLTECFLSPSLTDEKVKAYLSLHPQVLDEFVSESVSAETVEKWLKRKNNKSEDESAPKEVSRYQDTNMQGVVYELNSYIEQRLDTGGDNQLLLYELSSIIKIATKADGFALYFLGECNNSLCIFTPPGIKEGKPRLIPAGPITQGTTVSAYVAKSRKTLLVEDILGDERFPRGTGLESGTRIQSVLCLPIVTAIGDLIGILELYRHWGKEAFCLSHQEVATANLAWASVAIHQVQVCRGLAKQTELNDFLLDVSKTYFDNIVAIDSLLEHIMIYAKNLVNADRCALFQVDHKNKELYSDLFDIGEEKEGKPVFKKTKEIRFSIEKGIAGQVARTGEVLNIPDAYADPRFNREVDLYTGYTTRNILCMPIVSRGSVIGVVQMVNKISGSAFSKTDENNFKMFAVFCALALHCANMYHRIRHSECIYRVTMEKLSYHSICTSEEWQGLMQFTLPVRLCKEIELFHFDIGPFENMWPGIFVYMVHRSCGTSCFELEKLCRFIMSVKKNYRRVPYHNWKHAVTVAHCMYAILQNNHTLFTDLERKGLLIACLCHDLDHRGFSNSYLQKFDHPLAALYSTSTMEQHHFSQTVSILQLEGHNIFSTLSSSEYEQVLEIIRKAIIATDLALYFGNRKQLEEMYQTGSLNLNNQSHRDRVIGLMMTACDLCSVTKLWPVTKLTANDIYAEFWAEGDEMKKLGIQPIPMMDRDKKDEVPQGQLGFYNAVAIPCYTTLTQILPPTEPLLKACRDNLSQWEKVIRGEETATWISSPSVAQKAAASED
High affinity cGMP-specific 3',5'-cyclic phosphodiesterase 9A, sequence (O76083 whole entry): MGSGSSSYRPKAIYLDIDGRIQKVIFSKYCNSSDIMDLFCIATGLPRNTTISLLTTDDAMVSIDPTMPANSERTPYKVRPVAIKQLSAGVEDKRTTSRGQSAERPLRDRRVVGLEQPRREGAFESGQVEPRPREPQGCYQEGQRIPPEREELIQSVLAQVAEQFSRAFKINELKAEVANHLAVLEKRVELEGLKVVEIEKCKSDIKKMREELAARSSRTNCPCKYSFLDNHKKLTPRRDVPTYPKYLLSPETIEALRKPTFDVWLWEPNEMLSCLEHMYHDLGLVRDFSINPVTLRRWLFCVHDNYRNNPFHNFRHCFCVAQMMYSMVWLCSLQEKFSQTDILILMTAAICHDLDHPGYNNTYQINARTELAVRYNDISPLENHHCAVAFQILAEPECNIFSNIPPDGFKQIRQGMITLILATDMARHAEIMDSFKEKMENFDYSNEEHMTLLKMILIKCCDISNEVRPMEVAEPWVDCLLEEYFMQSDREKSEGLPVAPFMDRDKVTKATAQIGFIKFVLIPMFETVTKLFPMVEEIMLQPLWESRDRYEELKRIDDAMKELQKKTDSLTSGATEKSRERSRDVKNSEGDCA
Dual 3',5'-cyclic-AMP and -GMP phosphodiesterase 11A, sequence (Q9HCR9 whole entry): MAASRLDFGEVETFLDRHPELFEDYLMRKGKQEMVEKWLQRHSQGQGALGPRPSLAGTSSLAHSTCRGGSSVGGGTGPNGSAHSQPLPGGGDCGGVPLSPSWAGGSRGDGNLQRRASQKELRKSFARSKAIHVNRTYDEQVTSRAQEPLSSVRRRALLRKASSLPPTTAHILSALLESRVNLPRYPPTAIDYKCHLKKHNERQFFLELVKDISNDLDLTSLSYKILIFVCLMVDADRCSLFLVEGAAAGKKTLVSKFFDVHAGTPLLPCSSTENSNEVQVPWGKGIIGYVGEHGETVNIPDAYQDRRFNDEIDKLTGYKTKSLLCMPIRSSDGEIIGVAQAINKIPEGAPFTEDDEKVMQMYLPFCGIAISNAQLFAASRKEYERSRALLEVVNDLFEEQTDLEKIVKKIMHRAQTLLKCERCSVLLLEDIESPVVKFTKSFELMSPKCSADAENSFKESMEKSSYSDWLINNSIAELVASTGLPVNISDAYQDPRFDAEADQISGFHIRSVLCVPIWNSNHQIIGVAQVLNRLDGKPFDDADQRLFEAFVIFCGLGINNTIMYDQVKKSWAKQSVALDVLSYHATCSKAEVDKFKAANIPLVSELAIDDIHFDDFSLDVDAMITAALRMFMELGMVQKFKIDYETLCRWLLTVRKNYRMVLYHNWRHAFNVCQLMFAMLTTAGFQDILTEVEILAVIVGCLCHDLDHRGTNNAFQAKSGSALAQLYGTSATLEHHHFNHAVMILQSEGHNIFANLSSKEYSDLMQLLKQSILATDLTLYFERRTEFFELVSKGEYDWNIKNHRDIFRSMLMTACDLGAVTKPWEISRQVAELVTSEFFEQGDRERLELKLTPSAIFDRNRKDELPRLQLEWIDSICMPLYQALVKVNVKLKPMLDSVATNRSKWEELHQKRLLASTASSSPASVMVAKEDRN

`COc1ccc(CNc2c(CO)cnc3c(N4CCOCC4)cc(C#N)cc23)cc1Cl` showed an IC50 [1] of 0.00063 µM.
In the case of `COc1ccc(CNc2c(CO)cnc3c(C4CC4)cc(C#N)cc23)cc1Cl`, the Activity [2] is reported as 30%, the Activity [3] is reported as 180.9% and the Activity [4] is reported as 30%. It also gave an Activity [5] of 180.85%, an Activity [6] of 30% and an Activity [7] of 192.63%. For the same compound, the “Ratio AUC” value [8] was 0.37, the “Ratio AUC” value [9] was 0.41 and the Ratio [10] was 0.38. The MRT [11] was 1.61 h, the AUC [12] was 1133 ng·h/mL and the AUCt [13] was 1014 ng·h/mL. It also gave an AUC [14] of 420 ng·h/g, an AUCt [15] of 418 ng·h/g and a Cmax [16] of 1022 ng/mL. It also gave a Cmax [17] of 385 ng/g, a Tmax [18] of 0.5 h and a Tmax [19] of 0.5 h. It also gave an Activity [20] of 0.89 pmol, an Activity [21] of 0.69 pmol and an Activity [22] of 0.83 pmol. For the same compound, the Ratio IC50 [23] was > 10000, the Ratio IC50 [24] was > 10000 and the Ratio IC50 [25] was > 10000. For the same compound, the Ratio IC50 [26] was > 10000, the Ratio IC50 [27] was > 10000 and the Ratio IC50 [28] was 1260. The Ratio IC50 [29] was > 10000, the Ratio IC50 [30] was > 10000 and the Ratio IC50 [31] was > 10000. The Ratio IC50 [32] was > 10000, the IC50 [33] was > 10 µM and the IC50 [34] was > 10 µM. For the same compound, the IC50 [35] was > 10 µM, the IC50 [36] was > 10 µM and the IC50 [37] was > 10 µM. For the same compound, the IC50 [38] was > 10 µM, the IC50 [39] was 0.339 µM and the IC50 [40] was > 10 µM. For the same compound, the IC50 [41] was > 10 µM, the IC50 [42] was > 10 µM and the MRT [43] was 1.66 h.
For `CCNc1cc(C#N)cc2c(NCc3ccc(OC)c(Cl)c3)c(CO)cnc12`, the IC50 [1] was 0.015 µM.
With `CN1CC(=O)N2[C@H](c3ccc4c(c3)OCO4)c3[nH]c4ccccc4c3C[C@@H]2C1=O` the IC50 [33] was > 10 µM, the IC50 [35] was > 10 µM and the IC50 [36] was > 10 µM. For the same compound, the IC50 [37] was > 10 µM, the IC50 [38] was > 10 µM and the IC50 [41] was > 10 µM. For the same compound, the IC50 [42] was > 10 µM.
